Shown are actives, neighbours in structure and some others; about 1.5% of the full set was active somewhere.
C-LANA FP: KSHV C-LANA DNA binding inhibition; MBP-C-LANA/FAM-LBS DNA binding, fluorescence polarization; actives 0.078% (n = 340,000); inhibition, % at 9 µM;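 active means highest replicate inhibition at or above 60% at 9 µM, even if other replicates fall short; inactive means all replicates below 60% inhibition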;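 further: 0% = neutral control wells and 100% = 4 µM acridine orange control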
CAL PDZ FP-1: inhibitors of human CAL PDZ peptide binding; Q9HD26; purified CAL PDZ, TMR-peptide fluorescence polarization, 1 h; inhibition, % at 20 µM; actives 0.02% (n = 330,000); AID 504414;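 active means highest replicate inhibition of at least 40%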;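 further: plate controls were DMSO neutral control wells for no effect and unlabeled competitor peptide control wells for full effect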
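Test system: tagged CAL PDZ domain / Buffer or medium: sodium phosphate/NaCl buffer pH 7.4 with TCEP, IgG, Thesit / Reagent: TMR-labelled reporter peptide T*-PRC34 bound in PDZ groove / Compound dosing: single point, 20 µM / Schedule: 1 h incubation at room temperature before polarization reading / Technique: fluorescence polarization (mP) / Benchmarks: unlabelled peptide, DMSO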
CAL PDZ FP-2: inhibitors of human CAL PDZ peptide binding. Q9HD26. purified CAL PDZ, TMR-peptide fluorescence polarization, 1 h. inhibition, % at 24.9 µM. actives 0.92% (n = 300,000);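 active means mean inhibition of at least 30% with at least half of replicates also reaching 30%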;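 further: 0% = DMSO neutral control and 100% = excess unlabeled competitor peptide PRC23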
LANA-H2B inh: blocks KSHV LANA binding to histone H2A/H2B | Q9QR71 | cell-free LANA-H2A/H2B peptide, fluorescence polarization | inhibition, % (test concentration not listed) | actives 0.6% (n = 320,000) | AID 2629; in the data active means inhibition mostly above about 10%, no sharp cut-off; inactive means mostly below about 6.7%
Target sequence (Q9QR71 whole entry, looked up): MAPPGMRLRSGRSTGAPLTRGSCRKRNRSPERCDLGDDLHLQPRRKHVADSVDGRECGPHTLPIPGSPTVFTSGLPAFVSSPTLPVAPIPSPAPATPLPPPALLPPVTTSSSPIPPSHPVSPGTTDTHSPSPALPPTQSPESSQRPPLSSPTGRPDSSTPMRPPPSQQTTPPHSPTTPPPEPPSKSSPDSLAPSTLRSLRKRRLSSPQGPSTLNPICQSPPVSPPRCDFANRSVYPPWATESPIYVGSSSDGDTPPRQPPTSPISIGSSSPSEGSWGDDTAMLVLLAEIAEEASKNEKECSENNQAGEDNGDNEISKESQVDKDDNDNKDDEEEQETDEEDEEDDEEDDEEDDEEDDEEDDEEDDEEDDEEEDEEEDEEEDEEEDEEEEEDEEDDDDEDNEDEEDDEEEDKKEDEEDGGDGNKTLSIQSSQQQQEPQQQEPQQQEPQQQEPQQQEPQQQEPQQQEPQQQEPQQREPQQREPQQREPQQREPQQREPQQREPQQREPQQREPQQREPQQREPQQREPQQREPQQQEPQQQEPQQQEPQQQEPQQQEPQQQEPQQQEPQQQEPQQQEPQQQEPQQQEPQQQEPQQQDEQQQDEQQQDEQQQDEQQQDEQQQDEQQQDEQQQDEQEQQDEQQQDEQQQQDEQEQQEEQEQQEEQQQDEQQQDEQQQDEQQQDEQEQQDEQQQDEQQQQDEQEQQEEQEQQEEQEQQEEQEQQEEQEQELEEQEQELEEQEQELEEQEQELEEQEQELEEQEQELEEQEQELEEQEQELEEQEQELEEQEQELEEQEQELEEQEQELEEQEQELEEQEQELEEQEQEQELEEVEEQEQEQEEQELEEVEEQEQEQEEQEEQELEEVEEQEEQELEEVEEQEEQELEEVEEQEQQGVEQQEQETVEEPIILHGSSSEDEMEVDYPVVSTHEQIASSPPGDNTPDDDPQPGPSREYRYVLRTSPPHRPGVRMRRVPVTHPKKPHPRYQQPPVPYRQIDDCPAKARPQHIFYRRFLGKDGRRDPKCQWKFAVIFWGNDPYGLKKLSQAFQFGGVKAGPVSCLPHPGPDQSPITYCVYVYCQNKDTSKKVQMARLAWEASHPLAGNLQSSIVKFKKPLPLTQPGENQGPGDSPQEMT
Keap1 Nrf2 FP: Keap1-Nrf2 (human) interaction inhibition. Q14145. Keap1 Kelch-Nrf2 peptide fluorescence polarization, 1536-well. inhibition, % at 9.4 µM. actives 0.15% (n = 340,000); in the data active means inhibition above about 12%;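 further: human Keap1 Kelch domain with fluorescein labeled Nrf2 9mer peptide probe; 0% = neutral control wells and 100% = peptide positive control; higher means more block of Keap1 binding to Nrf2 peptide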
CaV13 ICDI inh: Disruptors of the CACNA1D IQ motif to Ca2+-dependent inactivation inhibitor domain association, primary screening, Förster resonance energy transfer in intact living …; HEK cells, CFP/YFP FRET ICDI-IQ, plate reader, 10 min; percent FRET-ratio fall versus neutral wells; inhibition, % at 12.3 µM; actives 0.098% (n = 340,000);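 active means mean replicate inhibition of at least 30% and at least 1% of replicates passing that level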;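 further: 0% = median of the neutral control wells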
* marks the source's active call; other numbers are inactive results.

COC(=O)c1cc2c(c3c4cc(OC)ccc4n(S(=O)(=O)c4ccc(OC)cc4)c13)C(=O)N(Cc1ccco1)C2 was read as CaV13 ICDI inh -4.3.
For Cc1cc(C)cc(OCC(=O)OCCN2C(=O)c3ccccc3C2=O)c1 the results were C-LANA FP -3.7, CAL PDZ FP-1 -0.6, CAL PDZ FP-2 -1.6, LANA-H2B inh 2.9, Keap1 Nrf2 FP -4.6 and CaV13 ICDI inh -0.7.
For COC(=O)c1ccccc1NC(=O)CSc1nncn1-c1cccnc1 the results were C-LANA FP 0.9, CAL PDZ FP-1 -2.8, CAL PDZ FP-2 -5.1, LANA-H2B inh 13.1, Keap1 Nrf2 FP 2.8 and CaV13 ICDI inh -3.2.
COC(=O)C1=C(C)N(Cc2ccccc2C(F)(F)F)C(=NCc2cccc(C(F)(F)F)c2)NC1c1ccc(F)cc1 (centres undefined) was read as CaV13 ICDI inh -9.0.
For COC(=O)c1c(NC(=O)C(=O)N2CCOCC2)sc2c1CCC2 the results were C-LANA FP -0.3, CAL PDZ FP-1 -2.7, CAL PDZ FP-2 -20.8, LANA-H2B inh 13.3*, Keap1 Nrf2 FP -0.3 and CaV13 ICDI inh -6.4.
CC(=O)Oc1ccc(N2C(=O)C3C(C2=O)C(C(=O)c2ccc(Cl)cc2)N2CCCC32)cc1 (centres undefined) was read as C-LANA FP 9.4, CAL PDZ FP-1 -2.8, CAL PDZ FP-2 26.8, LANA-H2B inh -1.1, Keap1 Nrf2 FP -7.7 and CaV13 ICDI inh -3.4.
Cc1ccc(S(=O)(=O)N2[C@H](CC(=O)c3cccc4ccccc34)OC[C@@H]2C)cc1 was read as CaV13 ICDI inh -5.2.
`CCc1ccc(NC(=O)C(C)Nc2ccc(S(=O)(=O)NC(C)=O)cc2)cc1` (centres undefined) gave C-LANA FP 1.8, CAL PDZ FP-1 -1.9, CAL PDZ FP-2 -1.6, LANA-H2B inh 15.5*, Keap1 Nrf2 FP -8.6 and CaV13 ICDI inh -4.8.
For O=C(O)CSc1cc(NS(=O)(=O)c2ccc(Br)cc2)c2ccccc2c1O the results were C-LANA FP 16.0, CAL PDZ FP-1 42.3*, CAL PDZ FP-2 13.4, LANA-H2B inh 1.5, Keap1 Nrf2 FP 4.2 and CaV13 ICDI inh -1.8.
Screening Cc1ccc(NC(=O)COC(=O)CCC(=O)c2cccs2)cc1C returned C-LANA FP 1.2, CAL PDZ FP-1 -0.8, CAL PDZ FP-2 -1.6, LANA-H2B inh 1.2, Keap1 Nrf2 FP -6.6 and CaV13 ICDI inh -18.2.
For Cn1ccc2c(-c3ccc(C(=O)O)cc3)cc3c(c21)C1CCC3C1 (centres undefined) the results were CaV13 ICDI inh -9.4.
CCCc1cc2c(=O)c(-c3cscn3)c(C(=O)OCC)oc2cc1O was read as C-LANA FP 2.3, CAL PDZ FP-1 -2.1, CAL PDZ FP-2 3.0, LANA-H2B inh 0.9, Keap1 Nrf2 FP 3.4 and CaV13 ICDI inh -5.6.
`CCc1nnc(NC(=O)c2cc(C)nc3ccccc23)s1` gave C-LANA FP -1.6, CAL PDZ FP-1 -1.2, CAL PDZ FP-2 64.9*, LANA-H2B inh 0.9, Keap1 Nrf2 FP -1.9 and CaV13 ICDI inh -7.2.
Screening O=[N+]([O-])c1ccc(NN=Cc2ccccc2O)nc1 returned C-LANA FP 3.2, CAL PDZ FP-1 0.1, CAL PDZ FP-2 42.0*, Keap1 Nrf2 FP 1.3 and CaV13 ICDI inh -12.4.
Cc1ccc(C)c(C(=O)COC(=O)CCCC(=O)Nc2cc(C(F)(F)F)ccc2Cl)c1 was read as C-LANA FP -0.5, CAL PDZ FP-1 -3.4, CAL PDZ FP-2 -0.2, LANA-H2B inh 12.1*, Keap1 Nrf2 FP -10.7 and CaV13 ICDI inh -5.6.
`COc1ccccc1CNC(=O)CCC(=O)Nc1nnc(C(C)C)s1` gave C-LANA FP 0.3, CAL PDZ FP-1 -1.4, CAL PDZ FP-2 -0.4, LANA-H2B inh 19.9*, Keap1 Nrf2 FP -0.7 and CaV13 ICDI inh -3.4.
`CN(C)/C=C1\C=C2C(=O)c3ccccc3N2C1=O` gave C-LANA FP active, CAL PDZ FP-1 1.2, CAL PDZ FP-2 55.6*, LANA-H2B inh 150.4*, Keap1 Nrf2 FP active and CaV13 ICDI inh -22.2.
`O=C(NCc1ccccc1)[C@@H]1CCCN1C(=O)[C@@H](NS(=O)(=O)c1ccc(F)cc1F)c1ccccc1` gave CaV13 ICDI inh -4.8.
Screening Cc1cc(C)n(/N=C\c2c(O)ccc3ccccc23)c(=O)c1C(N)=O returned C-LANA FP 0.2, CAL PDZ FP-1 -0.5, CAL PDZ FP-2 50.4*, LANA-H2B inh -1.7, Keap1 Nrf2 FP 0.2 and CaV13 ICDI inh -4.6.
Screening CNC(=S)N/N=C1\C(=O)c2cccc3cccc1c23 returned C-LANA FP 0.5, CAL PDZ FP-1 -1.0, CAL PDZ FP-2 2.0, LANA-H2B inh 2.2 and Keap1 Nrf2 FP -4.7.
For CC(C)c1onc(C(=O)N2CCCCCC2)c1[N+](=O)[O-] the results were C-LANA FP 1.3, CAL PDZ FP-1 -2.4, CAL PDZ FP-2 -0.8, LANA-H2B inh 33.4*, Keap1 Nrf2 FP -0.8 and CaV13 ICDI inh -5.6.
`O=C(C1=C(O)C(=O)N(CC2CCCO2)C1c1ccccc1)c1ccco1` (centres undefined) gave C-LANA FP 0.5, CAL PDZ FP-1 -1.3, CAL PDZ FP-2 -3.1, LANA-H2B inh -1.5, Keap1 Nrf2 FP -5.8 and CaV13 ICDI inh -2.9.
For CC(=O)NS(=O)(=O)c1ccc(NC(=O)C(C)NS(=O)(=O)/C=C/c2ccccc2)cc1 (centres undefined) the results were C-LANA FP 8.0, CAL PDZ FP-1 1.1, LANA-H2B inh 1.0, Keap1 Nrf2 FP 4.3 and CaV13 ICDI inh -2.7.
`CN(C(=O)c1ccc(OC2CCN(Cc3ccccn3)CC2)cc1)C1CCCCC1` gave C-LANA FP 1.3, CAL PDZ FP-1 -0.6, CAL PDZ FP-2 -6.3, LANA-H2B inh 0.5, Keap1 Nrf2 FP -6.7 and CaV13 ICDI inh -3.6.
`Cc1ccc(OC2CCN(C(=O)[C@@H](Cc3ccccc3)NC(=O)[C@H]3O[C@@H](n4ccc(=O)[nH]c4=O)[C@H](O)[C@@H]3O)CC2)cc1` gave CaV13 ICDI inh -3.1.
Screening O=C(CNC(=O)N1CC(=O)Nc2ccccc21)NCCc1ccc(Cl)cc1 returned C-LANA FP 0.6, CAL PDZ FP-1 -2.1, CAL PDZ FP-2 -5.1, LANA-H2B inh 16.7*, Keap1 Nrf2 FP -0.6 and CaV13 ICDI inh -7.4.
Screening O=C(NCC(=O)N(c1cccnc1)C(C(=O)NC1CCCCC1)c1cccnc1)c1ccco1 (centres undefined) returned C-LANA FP 1.5, CAL PDZ FP-1 -2.5, CAL PDZ FP-2 1.1, LANA-H2B inh 13.5* and Keap1 Nrf2 FP 2.0.
Screening CS/C(=N\S(=O)(=O)c1ccc(N)cc1)NS(=O)(=O)c1cccs1 returned C-LANA FP 112.6*, CAL PDZ FP-1 1.2, CAL PDZ FP-2 0.0, LANA-H2B inh -3.5 and Keap1 Nrf2 FP 6.7.
Screening C=CCNC(=S)NNC(=O)c1ccc(C)c(Cl)c1 returned C-LANA FP 1.6, CAL PDZ FP-1 -0.6, CAL PDZ FP-2 67.4*, LANA-H2B inh -5.3, Keap1 Nrf2 FP -4.2 and CaV13 ICDI inh -6.5.
C/C(CC(=O)Nc1cccnc1)=N\NC(=O)c1ccc([N+](=O)[O-])c(Cl)c1 was read as C-LANA FP 3.7, CAL PDZ FP-1 -1.2, CAL PDZ FP-2 -4.5, LANA-H2B inh -0.1, Keap1 Nrf2 FP -2.8 and CaV13 ICDI inh 1.4.

High-throughput results from PubChem.
